The target of assay [1] is T1, Aminopeptidase N (Plasmodium falciparum FcB1/Columbia) (UniProt O96935).
T1 sequence (whole entry): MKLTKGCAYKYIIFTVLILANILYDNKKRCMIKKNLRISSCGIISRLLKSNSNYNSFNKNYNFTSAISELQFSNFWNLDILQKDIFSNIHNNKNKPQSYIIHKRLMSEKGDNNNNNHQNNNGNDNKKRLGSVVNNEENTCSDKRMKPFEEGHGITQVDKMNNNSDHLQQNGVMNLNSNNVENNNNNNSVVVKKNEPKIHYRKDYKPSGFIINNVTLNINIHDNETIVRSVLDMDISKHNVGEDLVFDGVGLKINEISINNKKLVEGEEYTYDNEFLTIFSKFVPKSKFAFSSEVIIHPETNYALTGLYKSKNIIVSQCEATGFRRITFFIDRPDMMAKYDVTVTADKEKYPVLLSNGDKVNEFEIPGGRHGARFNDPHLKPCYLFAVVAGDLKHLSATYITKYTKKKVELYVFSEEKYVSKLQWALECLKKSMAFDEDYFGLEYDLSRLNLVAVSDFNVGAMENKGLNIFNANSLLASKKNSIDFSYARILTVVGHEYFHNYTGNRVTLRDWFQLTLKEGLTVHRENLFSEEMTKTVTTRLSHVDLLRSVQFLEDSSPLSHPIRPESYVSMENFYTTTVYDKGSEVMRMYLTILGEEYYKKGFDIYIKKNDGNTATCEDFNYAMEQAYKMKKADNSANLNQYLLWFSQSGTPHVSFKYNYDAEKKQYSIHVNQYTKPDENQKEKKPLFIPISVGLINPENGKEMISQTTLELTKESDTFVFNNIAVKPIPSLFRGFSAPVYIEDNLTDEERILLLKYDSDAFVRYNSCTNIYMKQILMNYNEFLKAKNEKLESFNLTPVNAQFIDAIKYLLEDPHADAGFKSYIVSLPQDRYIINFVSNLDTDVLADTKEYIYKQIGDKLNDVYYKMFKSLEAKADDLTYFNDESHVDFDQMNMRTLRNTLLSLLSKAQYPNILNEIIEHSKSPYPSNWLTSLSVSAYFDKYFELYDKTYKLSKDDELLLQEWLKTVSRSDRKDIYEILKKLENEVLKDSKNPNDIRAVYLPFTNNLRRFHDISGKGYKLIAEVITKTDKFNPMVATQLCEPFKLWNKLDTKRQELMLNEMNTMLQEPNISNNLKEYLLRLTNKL
The assay can be described thus: Inhibition of Plasmodium falciparum FcB1 M1 aminopeptidase at 10 uM. In short, it runs like this:
(§1)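 Native enzyme purified from P. falciparum FcB1, diluted 10-fold in 25 mM Tris-HCl pH 7.4. Preincubated with inhibitor for 10 min at room temperature, then Leu-pNA substrate added (0.3 mM stock, Km 0.099 mM). Kinetics followed at 405 nm at room temperature. Initial velocities normalized to a no-inhibitor control. Single-point screen at 10 µM; IC50 from velocity versus inhibitor concentration curves. Bestatin used as reference.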

For a further assay, the target named is T2, Aminopeptidase N (Plasmodium falciparum FcB1/Columbia, UniProt O96935).
T2 sequence (O96935 whole entry): T1 sequence (whole entry)
The assay can be described thus: Inhibition of Plasmodium falciparum FcB1 M1 aminopeptidase. An outline of the steps:
as §1

Assay [2] has as its target T3, Aminopeptidase N (Sus scrofa) (UniProt P15145).
T3 sequence (whole entry): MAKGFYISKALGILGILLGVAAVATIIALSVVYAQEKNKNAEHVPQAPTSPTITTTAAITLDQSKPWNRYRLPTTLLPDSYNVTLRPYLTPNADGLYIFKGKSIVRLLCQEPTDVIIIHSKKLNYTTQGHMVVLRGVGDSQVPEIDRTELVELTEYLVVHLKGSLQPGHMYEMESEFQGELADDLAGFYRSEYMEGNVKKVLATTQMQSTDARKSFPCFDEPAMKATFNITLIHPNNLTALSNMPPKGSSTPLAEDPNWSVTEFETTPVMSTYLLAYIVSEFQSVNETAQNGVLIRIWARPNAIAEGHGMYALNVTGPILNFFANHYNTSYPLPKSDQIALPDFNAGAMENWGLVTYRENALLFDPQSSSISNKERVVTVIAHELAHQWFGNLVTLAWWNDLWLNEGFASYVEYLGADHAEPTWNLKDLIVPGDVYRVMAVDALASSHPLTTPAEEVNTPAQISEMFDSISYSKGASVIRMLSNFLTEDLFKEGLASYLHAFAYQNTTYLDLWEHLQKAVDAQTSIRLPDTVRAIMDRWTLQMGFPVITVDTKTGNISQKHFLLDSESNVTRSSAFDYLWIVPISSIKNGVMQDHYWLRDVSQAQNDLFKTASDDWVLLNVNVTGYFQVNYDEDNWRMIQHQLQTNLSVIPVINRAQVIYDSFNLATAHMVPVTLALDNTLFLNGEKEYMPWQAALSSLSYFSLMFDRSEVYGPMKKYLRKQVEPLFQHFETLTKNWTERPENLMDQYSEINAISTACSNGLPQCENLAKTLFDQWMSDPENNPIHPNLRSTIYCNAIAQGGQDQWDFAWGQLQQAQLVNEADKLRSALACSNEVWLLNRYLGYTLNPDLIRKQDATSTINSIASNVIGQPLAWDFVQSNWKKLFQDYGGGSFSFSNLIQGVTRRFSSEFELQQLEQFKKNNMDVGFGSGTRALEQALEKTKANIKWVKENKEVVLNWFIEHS
The assay can be described thus: Inhibition of pig kidney microsomal APN at 10 uM. An outline of the steps: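 Porcine kidney microsomal APN (ammonium sulfate suspension) diluted 600-fold in 25 mM Tris-HCl pH 7.4. Preincubated with inhibitor for 10 min at room temperature, then Leu-pNA added (0.3 mM stock). Hydrolysis followed at 405 nm at room temperature. Rates normalized to a no-inhibitor control. Single point at 10 µM; IC50 from concentration-velocity curves. Bestatin used as reference.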

Each structure is given as a SMILES string.

The inhibition is the drop in the measured response relative to a control, in per cent. By IC50 is commonly meant the concentration that inhibits the measured activity by half. Higher therefore signals weaker potency in that assay. As for `CC(C)CC(C(=O)NO)C(=O)NCc1ccccc1` (configuration not stated), the inhibition in assay [1] was 19%; in assay [2], 39%. The same compound returned an IC50 against Aminopeptidase N of 495 nM.

Regarding `O=C(NO)C(Cc1ccccc1)C(=O)NCCCc1ccccc1` (configuration not stated), the figures for the inhibition in assay [1] and in assay [2] were 94% and 84%, respectively. For the same compound, it took 125 nM to reach half-maximal inhibition against Aminopeptidase N (IC50).

For `O=C(NO)C(Cc1ccccc1)C(=O)NCc1ccccc1` (configuration not stated), the inhibition in assay [1] worked out at 94%; in assay [2], 69%. 125 nM corresponded to half-maximal inhibition against Aminopeptidase N (IC50).

With `CC(C)CC(C(=O)NO)C(=O)NC1CCCc2ccccc21` (configuration not stated), the IC50 against Aminopeptidase N is 109 nM.

On to `O=C(NO)C(Cc1cccc(Oc2ccccc2)c1)C(=O)N1CCc2ccccc2C1` (configuration not stated), for which the inhibition in assay [1] stood at 100%; in assay [2], 84%. Half-maximal inhibition against Aminopeptidase N (IC50) required 966 nM.

In the case of `O=C(NO)C(Cc1cccc(Oc2ccccc2)c1)C(=O)NCc1ccc(C(F)(F)F)cc1` (configuration not stated), the inhibition in assay [1] worked out at 102%; in assay [2], 84%. Further, it took 231 nM to reach half-maximal inhibition against Aminopeptidase N (IC50).

As to `O=C(NO)C(Cc1ccccc1)C(=O)NCc1ccc(Cl)cc1` (configuration not stated), the figures for the inhibition in assay [1] and in assay [2] were 93% and 80%, respectively. For the same compound, at Aminopeptidase N, the midpoint of inhibition, the IC50, lay at 170 nM.

On to `O=C(NO)C(Cc1ccccc1)C(=O)N1CCC(Cc2ccccc2)CC1` (configuration not stated), for which the inhibition in assay [1] amounted to 92%; in assay [2], 34%. At Aminopeptidase N, this compound showed an IC50 of 206 nM.

Consider `CC(C)CC(C(=O)NO)C(=O)NCCCc1ccccc1` (configuration not stated), for which the inhibition in assay [1] is 98%; in assay [2], 95%. The IC50 at Aminopeptidase N came to 790 nM.

Regarding `Cc1ccccc1CNC(=O)C(N)C(=O)NO` (configuration not stated), the inhibition in assay [1] turned out to be 9%; in assay [2], 23%.

`O=C(CC(=O)NCc1ccc(Cl)cc1)NO`: the values for the inhibition in assay [1] and in assay [2] were 10% and 13%, respectively.

Regarding `O=C(NO)C(Cc1cccc(Oc2ccccc2)c1)C(=O)N1CCN(c2ccccc2)CC1` (configuration not stated), the values for the inhibition in assay [1] and in assay [2] were 38% and 63%, respectively.

For `O=C(CC(=O)N1CCN(Cc2ccc3c(c2)OCO3)CC1)NO`, the inhibition in assay [1] worked out at 7%; in assay [2], 11%.

Take `O=C(NO)C(Cc1cccc(Oc2ccccc2)c1)C(=O)N1CCC2(CC1)C(=O)NCN2c1ccccc1` (configuration not stated): the inhibition in assay [1] amounted to 65%; in assay [2], 70%.

In the case of `O=C(CC(=O)NCc1ccccc1)NO`, the inhibition in assay [1] is 2%; in assay [2] it was 19%.

Take `NC(C(=O)NO)C(=O)NCc1ccccc1` (configuration not stated): the inhibition stood at 10% in assay [1] and 77% in assay [2].

Consider `O=C(CC(=O)NCCCCc1ccccc1)NO`, for which the inhibition in assay [1] amounted to 19%; in assay [2], 36%.

On to `CC(C)CC(C(=O)NO)C(=O)N[C@H]1CCN(Cc2ccccc2)C1` (some centres not stated), for which the inhibition in assay [1] turned out to be 58%; in assay [2], 86%.

With `Cc1ccccc1CNC(=O)CC(=O)NO`, the inhibition was 32% in assay [1] and 17% in assay [2].

As to `O=C(CC(=O)N1CCC(n2c(=O)[nH]c3ccccc32)CC1)NO`, the figures for the inhibition in assay [1] and in assay [2] were 6% and 19%, respectively.

As for `NC(C(=O)NO)C(=O)NC1Cc2ccccc2C1` (configuration not stated), the results for the inhibition in assay [1] and in assay [2] were 20% and 36%, respectively.

On to `O=C(CC(=O)NCc1cccnc1)NO`, for which the results for the inhibition in assay [1] and in assay [2] were 3% and 18%, respectively.

`O=C(CC(=O)N(CCc1ccccc1)Cc1ccccc1)NO`: the inhibition in assay [1] was found to be 5%; in assay [2], 32%.

Consider `CC(C)CC(C(=O)NO)C(=O)N1CCc2ccccc2C1` (configuration not stated), for which the inhibition was 74% in assay [1] and 90% in assay [2].

Take `NC(C(=O)NO)C(=O)NCCCc1ccccc1` (configuration not stated): the inhibition was found to be 64% in assay [1] and 8% in assay [2].

Turning to `O=C(NO)C(Cc1ccccc1)C(=O)N1CCN(c2ccccc2)CC1` (configuration not stated), the inhibition in assay [1] turned out to be 20%; in assay [2], 46%.

For the compound `CC(C)CC(C(=O)NO)C(=O)N1CCC2(CC1)C(=O)NCN2c1ccccc1` (configuration not stated), the inhibition in assay [1] is 7%; in assay [2] it was 26%.

Turning to `O=C(CC(=O)N1CCC2(CCNc3ccccc3O2)CC1)NO`, the inhibition in assay [1] was -5%; in assay [2], 27%.

`CN(CCCNC(=O)CC(=O)NO)c1ccccc1`: the figures for the inhibition in assay [1] and in assay [2] were 22% and 32%, respectively.

Turning to `CC(C)CC(C(=O)NO)C(=O)N(CCCCc1ccccc1)CC(C)C` (configuration not stated), the inhibition in assay [1] amounted to 42%; in assay [2] it was 60%.

For the compound `O=C(NO)C(Cc1cccc(Oc2ccccc2)c1)C(=O)NCc1ccc(F)cc1` (configuration not stated), the results for the inhibition in assay [1] and in assay [2] were 35% and 22%, respectively.

For `NC(C(=O)NO)C(=O)NCc1ccc(C(F)(F)F)cc1` (configuration not stated), the inhibition is 6% in assay [1] and 55% in assay [2].

Regarding `CC(C)CC(C(=O)NO)C(=O)N(CCc1ccccc1)Cc1ccccc1` (configuration not stated), the results for the inhibition in assay [1] and in assay [2] were 42% and 105%, respectively.

In the case of `CN(Cc1ccccc1)C(=O)C(Cc1cccc(Oc2ccccc2)c1)C(=O)NO` (configuration not stated), the inhibition turned out to be 86% in assay [1] and 89% in assay [2].

On to `NC(C(=O)NO)C(=O)N1CCN(Cc2ccc3c(c2)OCO3)CC1` (configuration not stated), for which the inhibition in assay [1] is -3%; in assay [2] it was 23%.

On to `NC(C(=O)NO)C(=O)NCCNc1cccc2ccccc12` (configuration not stated), for which the inhibition in assay [1] amounted to 2%; in assay [2], 16%.

In the case of `CC(C)CC(C(=O)NO)C(=O)NCc1ccc(C(F)(F)F)cc1` (configuration not stated), the inhibition worked out at 24% in assay [1] and 45% in assay [2].

On to `O=C(CC(=O)NCCc1ccccc1)NO`, for which the inhibition in assay [1] is -2%; in assay [2], 27%.

Consider `O=C(NO)C(Cc1ccccc1)C(=O)NCC(c1ccccc1)c1ccccc1` (configuration not stated), for which, at Aminopeptidase N, the 50% inhibitory concentration (IC50) came to 5360 nM.

For `O=C(NO)C(Cc1ccccc1)C(=O)N(CCc1ccccc1)Cc1ccccc1` (configuration not stated), the inhibition amounted to 75% in assay [1] and 56% in assay [2].

As to `CN(Cc1ccccc1)C(=O)CC(=O)NO`, the inhibition was -4% in assay [1] and 9% in assay [2].

Compound `O=C(NO)C(Cc1ccccc1)C(=O)NCc1cccc2ccccc12` (configuration not stated) returned an IC50 against Aminopeptidase N of 107 nM.

Take `O=C(NO)C(Cc1cccc(Oc2ccccc2)c1)C(=O)NCCc1ccccc1` (configuration not stated): the inhibition turned out to be 98% in assay [1] and 88% in assay [2].

In the case of `O=C(CC(=O)NCc1ccc(F)cc1)NO`, the inhibition stood at 6% in assay [1] and 16% in assay [2].

`O=C(CC(=O)NCCCc1ccccc1)NO`: the inhibition in assay [1] came out at 2%; in assay [2], 15%.

Regarding `CC(C)CC(C(=O)NO)C(=O)N1CCN(c2ccccc2)CC1` (configuration not stated), the results for the inhibition in assay [1] and in assay [2] were 38% and 103%, respectively.

These data come from ChEMBL document CHEMBL1142961, “Novel selective inhibitors of the zinc plasmodial aminopeptidase PfA-M1 as potential antimalarial agents” (J Med Chem, 2007).
